Only some compounds are listed: those with a hit (about 1.7% of all), similar ones and a draw of the others.
STEP inh = STEP phosphatase inhibitors, primary screen, biochemical, fluorescence intensity, uHTS; Tyrosine-protein phosphatase non-receptor type 5 (Homo sapiens), P54829; AID 588621, 2011; actives 0.25% (n = 360,000); recombinant STEP, OMFP fluorogenic substrate; inhibition, % at 20 µM;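 active = inhibition at 20 µM, scaled per plate between control wells, above about 37%, limit read from the data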
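medium = Bis-Tris buffer pH 6.0, 2.5 mM DTT, 0.005% Tween 20 | test system = STEP (striatal-enriched tyrosine phosphatase) enzyme, cell-free | measure = normalized % inhibition | compound dosing = 20 µM, 1% DMSO | also added = 25 µM OMFP | schedule = reaction 20 min, ambient temperature | measured by = fluorescence read at 480 nm ex / 540 nm em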
SUMO1-SIM PPI = modulators of SUMO1 protein-protein interactions, primary screen, biochemical, uHTS; SUMO1 binding to a labelled peptide, TR-FRET, 1 h; inhibition, % at 20 µM; actives 0.33% (n = 360,000); AID 602429, 2012; in the data active = inhibition above about 37%
Target sequence (P63165 whole entry, looked up): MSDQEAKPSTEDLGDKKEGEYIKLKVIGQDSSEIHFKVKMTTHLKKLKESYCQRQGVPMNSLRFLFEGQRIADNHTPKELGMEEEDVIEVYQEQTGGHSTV
DNMT1 block = human DNMT1 methyltransferase inhibitors, primary screen, biochemical, molecular beacon, fluorescence, HinP1I cleavage, uHTS. DNA (cytosine-5)-methyltransferase 1 (Homo sapiens), P26358. inhibition (reported as % activation of signal), % at 10 µM. actives 0.83% (n = 360,000). AID 588458, 2011; in the data active = inhibition above about 50%
LMPTP inh = LMPTP phosphatase inhibitors, primary screen, biochemical, fluorescence intensity, uHTS | recombinant LMPTP-A, OMFP fluorogenic substrate | Low molecular weight phosphotyrosine protein phosphatase (Homo sapiens), P24666 | inhibition, % at 20 µM | actives 0.22% (n = 360,000) | AID 651560, 2012;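 active = compounds that cut the enzyme signal by at least half of the control window in the single-dose screen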
Target sequence (P24666 whole entry, looked up): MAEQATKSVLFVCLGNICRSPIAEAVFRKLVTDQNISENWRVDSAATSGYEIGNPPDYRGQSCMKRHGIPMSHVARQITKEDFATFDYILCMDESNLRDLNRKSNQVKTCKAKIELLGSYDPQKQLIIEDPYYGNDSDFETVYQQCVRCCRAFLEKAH
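Test system: LMPTP-A, protein tyrosine phosphatase of low molecular weight; Input: 0.625 nM enzyme; Incubation: 50 min dark incubation at room temperature; Signal: endpoint fluorescence intensity from OMFP dephosphorylation; Read-out basis: % inhibition versus control wells.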
Scp-1 inhibitor = Scp-1 phosphatase inhibitors, primary screen, biochemical, colorimetric, uHTS | Carboxy-terminal domain RNA polymerase II polypeptide A small phosphatase 1 (Homo … | AID 493091, 2011 | Recombinant Scp1, phosphopeptide, malachite green phosphate absorbance | actives 0.88% (n = 340,000) | inhibition, % at 20 µM;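 active = inhibition above about 50% at 20 µM, limit read from the data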
Target sequence (Q9GZU7 76-261 limits assumed): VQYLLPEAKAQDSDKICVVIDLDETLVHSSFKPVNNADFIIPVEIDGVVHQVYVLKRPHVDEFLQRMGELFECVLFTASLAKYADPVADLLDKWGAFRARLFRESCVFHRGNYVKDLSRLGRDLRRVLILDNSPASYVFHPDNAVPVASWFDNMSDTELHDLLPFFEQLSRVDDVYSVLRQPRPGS
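Test system: SCP-1 phosphatase catalytic domain, residues 76-261; measured by: colorimetric phosphate reagent with accelerator and stabiliser, absorbance at 630 nm; timing: enzyme reaction 45 min at room temperature, colour 5 min, stabilisation 30 min; also added: Phosphorylated 17-residue peptide substrate; compound dosing: one concentration, 20 µM, with 1.0% DMSO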
Hits are given with their value; - = inactive; . = not tested or not shown.

SMILES	STEP inh	SUMO1-SIM PPI	DNMT1 block	LMPTP inh	Scp-1 inhibitor
CCn1cc(C(=O)O)c(=O)c2cc(F)c(N3CCN(C(=S)NC(=O)c4ccc(Br)cc4)CC3)cc21	-	-	-	61	-
CC(=O)c1ccc(OC(C)c2nc3ccccc3s2)cc1 (stereo unspecified)	-	-	-	-	-
CCn1cc(C(=O)O)c(=O)c2cc(F)c(N3CCN(C(=O)Nc4ccccc4)CC3)cc21	-	-	-	51	-
CC1(C)C2CC[C@]3(C)[C@H](C(=O)C=C4[C@@H]5C[C@@](C)(C(=O)O)CC[C@]5(C)CC[C@]43C)[C@@]2(C)CC[C@@H]1O[C@H]1O[C@H](C(=O)O)[C@@H](O)[C@H](O)[C@H]1O[C@@H]1O[C@H](C(=O)O)[C@@H](O)[C@H](O)[C@H]1O (stereo partly specified)	-	41	-	-	.
Cc1cccc(C(=O)NNC(=O)c2cc3cc4ccccc4nc3s2)c1	-	-	-	-	-
O=C(CSc1nc(-c2ccccc2)nc2c1Cc1ccccc1O2)Nc1ccc(C(=O)O)cc1	87	70	88	79	90
COc1ccc2cc1Oc1ccc(cc1)C[C@H]1c3c(cc(OC)c4c3Oc3c(ccc5c3[C@H](C2)N(C)CC5)O4)CCN1C	-	-	-	68	-
O=C1CCCN1CCCNc1nc(NCc2ccccc2)nc2ccsc12	-	-	-	67.5	.
CCCOc1ccc(C(=O)NC(=S)N2CCN(c3ncc4c(=O)c(C(=O)O)cn(CC)c4n3)CC2)cc1	-	-	-	70	.
CCN1CCc2c(OCc3ccccc3)cccc2C1=O	-	-	-	-	-
N#Cc1cn(-c2ccccc2)nc1-c1cc2ccccc2oc1=O	-	-	-	-	-
O=C(CCl)N1CCN(S(=O)(=O)c2ccc3c(c2)CCC3)CC1	-	-	-	-	-
CCNc1nc(-c2cc(C)n(Cc3ccco3)c2C)cs1	-	-	-	-	-
COc1ccc(C2=CC3=C(Br)C(=O)C(C)(OC(=O)C4CCCC4)C(=O)C3=CO2)cc1 (stereo unspecified)	-	56	-	-	-
CN1CCN(CCCNC(=O)c2ccc(Cn3c(=S)[nH]c4ccc(Br)cc4c3=O)cc2)CC1	-	-	-	-	-
Nc1nc(-c2ccccc2)c(CCCOc2ccc(NC(=O)CBr)cc2)c(=O)[nH]1	-	-	-	-	-
COc1ccc(CNC[C@@H](CCCCN(C)Cc2ccc(OC)cc2)N2C[C@H](c3ccccc3)N(CCc3ccc(Cl)c(Cl)c3)C(=O)C2=O)cc1	-	-	-	56.7	-
Cc1cccc(OCC(=O)Nc2ccccc2N2CCCCC2)c1	-	41	-	-	-
Cc1ccc(NC(=O)CSc2nc(N)cc(=O)[nH]2)cc1S(=O)(=O)N1CCOCC1	-	-	-	-	-
COc1cccc2oc3cc(C#Cc4ccccn4)ccc3c(=O)c12	.	.	.	.	59.4
CN1CCn2cnc(C(=O)N[C@@H](Cc3ccccc3)C(=O)OC(C)(C)C)c2C1=O	-	-	-	-	.
CCOC(=O)c1ccc(NC2=CC(=O)C(=O)c3ccccc32)cc1	-	40.5	56.4	-	-
COc1ccc(-c2c(C#Cc3ccsc3)c3cc(Br)ccc3n2C)cc1	-	-	-	-	-
O=C(/C=C/c1ccc(Br)cc1)NC(=O)c1ccccc1O	-	-	-	56.5	58.6
N#Cc1sc2nc(-c3ccccc3)cc(-c3ccco3)c2c1N	-	64.2	-	-	-
SMILES	STEP inh	SUMO1-SIM PPI	DNMT1 block	LMPTP inh	Scp-1 inhibitor
COc1cccc2oc3cc(C#CC4(O)CCCCC4)ccc3c(=O)c12	-	-	-	-	-
COC(=O)c1c(Sc2ccccc2)c2ccccc2n1C	-	-	-	-	61
COc1cccc(CC2(CO)CCN(S(=O)(=O)c3ccc(OC)cc3OC)CC2)c1	-	-	-	-	-
Fc1cccc2sc(Nc3nnc(-c4ccccc4)o3)nc12	-	-	-	-	50.7
CC(C)n1nc(C(=O)Nc2ccc(-n3cnnn3)cc2)c2ccccc2c1=O	-	-	-	-	-
CCOC(=O)C1CCN(C(=O)Nc2ccc3c(c2)nc(C)n3C)CC1	-	-	-	-	-
COc1ccccc1CNc1nc(NCc2ccc(NC(C)=O)cc2)c2sccc2n1	-	-	-	65	.
COC1=CC(=O)C(O)=C(CCCCCCC/C=C/CCCCCCCC2=C(O)C(=O)C=C(OC)C2=O)C1=O	-	79.1	81.9	68.9	88.0
N#Cc1ccc(NC(=O)c2sc3cc(C(F)(F)F)cnc3c2-c2cccs2)cc1	-	56	-	-	-
COC(=O)c1ccccc1NC1=C/C(=N\S(=O)(=O)c2cccs2)c2ccccc2C1=O	-	-	-	-	-
O=[N+]([O-])c1ccccc1N/N=C\c1ccccc1Cl	-	-	-	-	-
Cc1ccc(NC(=O)CSc2nc(N)cc(=O)[nH]2)cc1S(=O)(=O)N1CCCCC1	-	39	-	-	-
Cc1ccccc1P(=O)(c1ccccc1)c1ccccc1C	-	44	-	-	.
Cc1cc(C)cc(N2CN=c3s/c(=C\c4ccco4)c(=O)n3C2)c1	-	-	-	-	-
Cc1c(C)c(C)c(CN2CCCC2)c(C)c1C	-	-	-	-	-
COC(=O)c1ccc2c(c1)C(C)(C)C(/C=C/c1ccccc1O)=[N+]2C	-	-	-	-	99
O=C(O)C1Nc2c(Cl)cc(Cl)cc2C2C=CCC12 (stereo unspecified)	41.2	103.0	88.1	87.5	72.4
O=C(NC1=NCCCCC1)c1cccc2ccccc12	-	-	-	-	-
Nc1ccc2nc(CCCCCCc3nc4ccc(N)cc4[nH]3)[nH]c2c1	-	-	-	68	-
CCNc1ccc(Br)cc(C(=O)/C=C/c2c(Cl)cccc2Cl)c1=O	-	-	83.7	-	-
Cn1c(/N=C/c2c(O)ccc3ccccc23)nc2ccccc21	-	81.7	-	-	-
CCCCOC(=O)c1ccc(NC(=S)N2CCN(c3ncc4c(=O)c(C(=O)O)cn(CC)c4n3)CC2)cc1	-	-	-	-	-
COc1ccc2[nH]c3nc(SCc4nnc(-c5ccc(C)cc5)o4)nnc3c2c1	-	-	56.5	-	-
Cc1ccc2oc(-c3cccc(NC(=S)NC(=O)c4cccs4)c3)nc2c1	-	-	-	-	-
CCCCCCc1cc2cc(-c3nnc(-c4ccccc4O)o3)c(=O)oc2cc1O	-	-	87.0	-	-
COCCNC(=O)C1(C)Cc2c(-c3cccc(C(F)(F)F)c3)ccnc2O1 (stereo unspecified)	-	-	-	-	.
